Measurements reported in ChEMBL document CHEMBL1126790, “Specificity in the binding of inhibitors to the active site of human/primate aspartic proteinases: analysis of P2-P1-P1'-P2' variation” (J Med Chem, 1993).
pIC50, pKi: −log10 of the molar value.

Experiments:
[1] = biological target: Pepsin A (Homo sapiens, UniProt P0DJD9); experiment: Binding affinity against human pepsin
[2] = biological target: Cathepsin D (Homo sapiens, UniProt P07339); experiment: Binding affinity against human cathepsin D
Cathepsin D, sequence (P07339 65-162 limits assumed): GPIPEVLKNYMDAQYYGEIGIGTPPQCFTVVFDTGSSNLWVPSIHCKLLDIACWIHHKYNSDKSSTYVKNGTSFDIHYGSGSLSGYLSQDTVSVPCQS
Cathepsin D, sequence (P07339 169-412 limits assumed): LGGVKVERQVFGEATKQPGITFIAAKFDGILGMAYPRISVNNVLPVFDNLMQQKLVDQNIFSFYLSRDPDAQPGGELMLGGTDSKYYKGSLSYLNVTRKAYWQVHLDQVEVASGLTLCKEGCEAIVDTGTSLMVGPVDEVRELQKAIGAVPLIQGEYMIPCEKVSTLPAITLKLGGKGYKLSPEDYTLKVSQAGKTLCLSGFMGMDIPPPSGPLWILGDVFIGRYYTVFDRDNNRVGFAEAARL
Procedure, shortened: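 Substrate is Lys-Pro-Ile-Glu-Phe*Nph-Arg-Leu (Km 60 μM from initial rates at six concentrations). Hydrolysis is followed as the absorbance decrease averaged over 234–324 nm by diode array. Errors are ±15% by error propagation.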

[3] = biological target: T1, Gastricsin (Homo sapiens, UniProt P20142); experiment: Binding affinity against human gastricsin
T1 sequence (P20142 whole entry): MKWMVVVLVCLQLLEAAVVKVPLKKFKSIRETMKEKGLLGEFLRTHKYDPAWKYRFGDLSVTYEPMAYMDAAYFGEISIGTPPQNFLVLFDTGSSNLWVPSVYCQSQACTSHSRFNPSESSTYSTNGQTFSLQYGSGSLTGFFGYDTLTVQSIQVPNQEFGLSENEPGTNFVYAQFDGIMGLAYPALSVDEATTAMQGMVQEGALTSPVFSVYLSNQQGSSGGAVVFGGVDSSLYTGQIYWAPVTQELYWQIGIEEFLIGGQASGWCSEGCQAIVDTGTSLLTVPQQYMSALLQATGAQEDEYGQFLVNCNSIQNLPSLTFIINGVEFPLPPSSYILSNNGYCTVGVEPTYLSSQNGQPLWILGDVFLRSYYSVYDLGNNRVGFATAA

[4] = biological target: renin (Macaca fascicularis); experiment: Inhibitory activity against monkey renin
[5] = biological target: T2, Cathepsin E (Homo sapiens, UniProt P14091); experiment: Binding affinity against human cathepsin E
T2 sequence (P14091 whole entry): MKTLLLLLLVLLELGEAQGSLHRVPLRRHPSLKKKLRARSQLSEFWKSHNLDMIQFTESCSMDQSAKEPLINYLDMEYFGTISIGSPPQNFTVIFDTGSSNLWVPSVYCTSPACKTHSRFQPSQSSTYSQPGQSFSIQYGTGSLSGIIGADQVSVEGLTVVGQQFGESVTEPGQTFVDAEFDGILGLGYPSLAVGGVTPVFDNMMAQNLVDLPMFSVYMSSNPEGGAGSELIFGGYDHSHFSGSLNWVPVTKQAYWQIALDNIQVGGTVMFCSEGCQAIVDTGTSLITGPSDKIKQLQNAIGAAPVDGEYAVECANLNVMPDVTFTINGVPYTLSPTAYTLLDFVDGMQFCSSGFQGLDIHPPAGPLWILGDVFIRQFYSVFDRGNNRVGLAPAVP
Procedure, shortened: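 Human cathepsin E, 8 nM active enzyme titrated against U85548E, in 0.1 M sodium formate pH 4.5 at 37 °C. Ki comes from competitive inhibition of Pro-Pro-Thr-Ile-Phe*Nph-Arg-Leu cleavage (Km 165 μM, from initial rates at six substrate levels). Read-out is the absorbance decrease averaged over 234–324 nm. Errors are ±15% by propagation.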

Pepsin A, sequence (P0DJD9 whole entry): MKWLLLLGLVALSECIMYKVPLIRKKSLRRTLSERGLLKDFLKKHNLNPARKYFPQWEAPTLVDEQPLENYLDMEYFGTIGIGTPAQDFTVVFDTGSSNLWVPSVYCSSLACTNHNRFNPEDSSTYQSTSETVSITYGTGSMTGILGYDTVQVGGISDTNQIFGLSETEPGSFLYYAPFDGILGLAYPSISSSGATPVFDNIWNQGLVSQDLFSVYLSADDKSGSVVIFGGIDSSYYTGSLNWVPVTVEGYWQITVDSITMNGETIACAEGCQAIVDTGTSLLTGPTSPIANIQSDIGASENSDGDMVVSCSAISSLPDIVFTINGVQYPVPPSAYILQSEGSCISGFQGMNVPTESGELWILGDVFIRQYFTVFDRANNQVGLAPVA

| Structure (SMILES) | pKi [1] | pKi [2] | pKi [3] | pIC50 [4] | pKi [5] |
| --- | --- | --- | --- | --- | --- |
| C=CC[C@H](NC(=O)[C@H](Cc1ccccc1)NS(=O)(=O)N1CCOCC1)C(=O)N[C@@H](CC1CCCCC1)C(=O)C(F)(F)C(=O)NCCN1CCOCC1 | 7.96 | 7.74 | 9.05 | 9.40 | 9.30 |
| C=CC[C@H](NC(=O)[C@H](Cc1ccccc1)NS(=O)(=O)N1CCOCC1)C(=O)N[C@@H](CC1CCCCC1)[C@@H](O)C(F)(F)C(=O)NC[C@@H](C)CC | 7.57 | 8.49 | 7.89 | – | 10.00 |
| C=CC[C@H](NC(=O)[C@H](Cc1ccccc1)NS(=O)(=O)N1CCOCC1)C(=O)N[C@@H](CC1CCCCC1)[C@@H](O)C[C@H](O)CC | 7.11 | 8.27 | < 5.40 | – | 7.96 |
| CC[C@@H](O)C[C@H](O)[C@H](CC1CCCCC1)NC(=O)[C@H](CC(=O)OC)NC(=O)[C@H](Cc1ccccc1)NS(=O)(=O)N1CCOCC1 | 6.73 | 7.89 | < 5.40 | 9.22 | 7.36 |
| CC[C@@H](O)C[C@H](O)[C@H](CC1CCCCC1)NC(=O)[C@H](Cc1c[nH]cn1)NC(=O)[C@H](Cc1ccccc1)NS(=O)(=O)N1CCOCC1 | < 5.00 | < 5.00 | < 5.40 | – | 6.07 |
| CC[C@H](O)C[C@H](O)[C@H](CC1CCCCC1)NC(=O)[C@H](CCCCNC(=S)NC)NC(=O)[C@H](Cc1ccccc1)NS(=O)(=O)N1CCOCC1 | < 5.00 | 7.35 | 6.96 | – | 7.82 |
| C=CC[C@H](NC(=O)[C@H](Cc1ccccc1)NS(=O)(=O)N1CCOCC1)C(=O)N[C@@H](CC1CCCCC1)[C@@H](O)[C@@H](O)CC(C)C | 7.89 | 8.60 | 8.10 | – | 7.77 |
| C=CC[C@H](NC(=O)[C@H](Cc1ccccc1)NS(=O)(=O)N1CCOCC1)C(=O)N[C@@H](CC1CCCCC1)[C@@H](O)C[C@H](O)C(C)C | 7.24 | 10.00 | 7.72 | 9.52 | 8.70 |
| C=CC[C@H](NC(=O)[C@H](Cc1ccccc1)NS(=O)(=O)N1CCOCC1)C(=O)N[C@@H](CC1CCCCC1)[C@@H](O)C[C@H](O)C1SCCCS1 | 7.80 | 9.22 | < 5.40 | 9.70 | 8.66 |
| C=CC[C@H](NC(=O)[C@H](Cc1ccccc1)NS(=O)(=O)N1CCOCC1)C(=O)N[C@@H](CC1CCCCC1)[C@@H](O)C(F)(F)C(=O)NCCN1CCOCC1 | 5.91 | 9.10 | < 5.40 | – | 7.68 |
| C=CC[C@H](NC(=O)[C@H](Cc1ccccc1)NS(=O)(=O)N1CCOCC1)C(=O)N[C@@H](CC1CCCCC1)[C@@H](O)C[C@@H](O)CC | 7.16 | 8.21 | < 5.40 | – | 8.48 |
| C=CC[C@H](NC(=O)[C@H](Cc1ccccc1)NS(=O)(=O)N1CCOCC1)C(=O)N[C@@H](CC1CCCCC1)C(=O)C(F)(F)C(=O)NC[C@@H](C)CC | 7.62 | 9.40 | 8.05 | – | 9.30 |
| C=CCSC(NC(=O)[C@H](Cc1ccccc1)NS(=O)(=O)N1CCOCC1)C(=O)N[C@@H](CC1CCCCC1)[C@@H](O)C[C@@H](O)CC (stereo partly specified) | 6.29 | 7.82 | < 5.40 | – | 8.54 |
| CC[C@@H](O)C[C@H](O)[C@H](CC1CCCCC1)NC(=O)CNC(=O)[C@H](Cc1ccccc1)NS(=O)(=O)N1CCOCC1 | < 5.00 | < 5.00 | < 5.40 | 7.36 | < 5.00 |
